This sample holds only a part of the variants without activity.
B1: tRNA (parent)
chain: GUUCCGUUGGCGUAAUGGUAACGCGUCUCCCUCCUAAGGAGAAGACUGCGGGUUCGAGUCCCGUACGGAACG

Variants of: B1
Assay: yeast fitness relative to wild type (ratio to wild type); higher = fitter; tRNA-Arg(CCU), competitive growth, 37 C, YPD
Summary of the method: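 Start and end populations of a pooled competition were compared by 100-nucleotide paired-end sequencing of gene amplicons. The Saccharomyces cerevisiae strains carried tRNA-Arg(CCU) gene variants at the native genomic locus, synthesised with a 3% per-site mutation rate at 69 sites, and competed in YPD at 37°C for 24 hours in six parallel replicates. Darwinian fitness relative to wild type was based on the change in genotype frequencies. Genotypes required ≥ 100 starting reads, and estimates < 0.5 were set to 0.5.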

Variant	yeast fitness
GUUCCGUUGGCGUAAUGGUAACGCGUCUCCCUCCUAAGGAGCAGACUGCGGGUUCGAGUCUGGUACGGAACG [A42C C61U C62G]	≤ 0.5
GUUCCGUUGGCGUAAUGGUAACGCGUCUCCCUCCUAAGGAGCUGACUGCGGGUUCCAGUCCCGUAUGGAACG [A42C A43U G56C C66U]	≤ 0.5
GUUCCGUUGGCGUAAUGGUAACGCGUCUCCCUCCUAAGGAGCAGGCUGCGAGUUCGAGUCCCGUACGGAACG [A42C A45G G51A]	≤ 0.5
GUUCCGUUGGCGUAAUGGUAACGCGUCUCCCUCCUAAGGAGCAGACUCCGGGUUUGAGUCCCGUACGGAACG [A42C G48C C55U]	0.557
GUUCCGUUGGCGUAAUGGUAACGCGUCUCCCUCCUAAGGAGCAGACUGCGGGUUAGAGUCCCGUUCGGAACG [A42C C55A A65U]	≤ 0.5
GUUCCGUUGGCGUAAUGGUAACGCGUCUCCCUCCUAAGGAGCAGACUGCGGGUUCGAGUGCGGUACGCAACG [A42C C60G C62G G68C]	≤ 0.5
GUUCCGUUGGCGUAAUGGUAACGCGUCUCCCUCCUAAGGAGCAGAGUGCGGGUUCGAGUCCCGUUCGGAACG [A42C C46G A65U]	≤ 0.5
GUUCCGUUGGCGUAAUGGUAACGCGUCUCCCUCCUAAGGACAAGACUGCGGGUUCGAGUCCCGUACGAAACG [G41C G68A]	0.883
GUUCCGUUGGCGUAAUGGUAACGCGUCUCCCUCCUAAGGACAAGACUGCGGGUUCGAGUCCCGUACGCAACG [G41C G68C]	0.774
GUUCCGUUGGCGUAAUGGUAACGCGUCUCCCUCCUAAGGACAAGACUGCGGGUUCGAGACCCGUACGGAACG [G41C U59A]	0.801
GUUCCGUUGGCGUAAUGGUAACGCGUCUCCCUCCUAAGGAGCAGACUGCGGGUUCGAGUCCUGUACGGUACG [A42C C62U A69U]	0.689
GUUCCGUUGGCGUAAUGGUAACGCGUCUCCCUCCUAAGGAGCAGACUGCCGGUUCGAGUCCCGUACGGAACG [A42C G50C]	0.548
GUUCCGUUGGCGUAAUGGUAACGCGUCUCCCUCCUAAGGACAAGACUACGGGUUAGAGUCCCGUACGGAACG [G41C G48A C55A]	0.569
GUUCCGUUGGCGUAAUGGUAACGCGUCUCCCUCCUAAGGAGCAGACCGCGGGUUCGAGUCCCGUACGGUACG [A42C U47C A69U]	0.821
GUUCCGUUGGCGUAAUGGUAACGCGUCUCCCUCCUAAGGAUAAGAAUGCGGGUUCGAGUCCCGUACGGAUCG [G41U C46A A70U]	0.632
GUUCCGUUGGCGUAAUGGUAACGCGUCUCCCUCCUAAGGAGCAGACUGCGGGUUCGAGUCCCGUACAGAACG [A42C G67A]	0.833
GUUCCGUUGGCGUAAUGGUAACGCGUCUCCCUCCUAAGGAGCAGCCUGCGGGAUCGAGUCCCGUCCGGUACG [A42C A45C U53A A65C A69U]	≤ 0.5
GUUCCGUUGGCGUAAUGGUAACGCGUCUCCCUCCUAAGGAGCAGACUGUGGGUUCGAGUCCCGUACGGAACG [A42C C49U]	0.939
GUUCCGUUGGCGUAAUGGUAACGCGUCUCCCUCCUAAGGACAAGACUGCGGGUUCGAGUCCCGGACGGAACG [G41C U64G]	0.735

Variant	yeast fitness
GUUCCGUUGGCGUAAUGGUAACGCGUCUCCCUCCUAAGGAGCCGACUGCGGGUUGGGGUCCCGUACGGAACG [A42C A43C C55G A57G]	0.641
GUUCCGUUGGCGUAAUGGUAACGCGUCUCCCUCCUAAGGAGCAGACUGCGAGUUCGAGUCCCGUACGGAACG [A42C G51A]	0.849
GUUCCGUUGGCGUAAUGGUAACGCGUCUCCCUCCUAAGGACAAGACUCCGGGUUCGAGUCCCGUACGGCACG [G41C G48C A69C]	0.606
GUUCCGUUGGCGUAAUGGUAACGCGUCUCCCUCCUAAGGAGCAGACUGCGGGUUCGAGUCCCGUAUGGAACG [A42C C66U]	0.816
GUUCCGUUGGCGUAAUGGUAACGCGUCUCCCUCCUAAGGAGCAGACUGCAGGUUCGAGUCCCGAACGGAACG [A42C G50A U64A]	≤ 0.5
GUUCCGUUGGCGUAAUGGUAACGCGUCUCCCUCCUAAGGAGCAGACUGCGGGUUCGAGUCCCCUACGGAACG [A42C G63C]	0.681
GUUCCGUUGGCGUAAUGGUAACGCGUCUCCCUCCUAAGGACAAGACUGCGGCUUCGAGUCCCGUACGGAACG [G41C G52C]	0.527
GUUCCGUUGGCGUAAUGGUAACGCGUCUCCCUCCUAAGGAGCAGACUGCGGGUACGAGUCCCGUACCGUACG [A42C U54A G67C A69U]	0.571
GUUCCGUUGGCGUAAUGGUAACGCGUCUCCCUCCUAAGGAGCAGACUCCGGGUUCGAGUCCCGUACAGAACG [A42C G48C G67A]	0.574
GUUCCGUUGGCGUAAUGGUAACGCGUCUCCCUCCUAAGGAGCAGACUGCGGCUUCGAGUCCCGUACGGCACG [A42C G52C A69C]	0.607
GUUCCGUUGGCGUAAUGGUAACGCGUCUCCCUCCUAAGGAGCAGACUGCGGGUUCGAGUCCCGUACGGCUCG [A42C A69C A70U]	0.721
GUUCCGUUGGCGUAAUGGUAACGCGUCUCCCUCCUAAGGAGCAGACUGCGGGUUCGAGUCCCGUGGGGAACG [A42C A65G C66G]	≤ 0.5
GUUCCGUUGGCGUAAUGGUAACGCGUCUCCCUCCUAAGGAGCAGACCGCGGGUACGAGUCCCGUACCGUACG [A42C U47C U54A G67C A69U]	≤ 0.5
GUUCCGUUGGCGUAAUGGUAACGCGUCUCCCUCCUAAGGACAAGACUGCGGGUUCGAGUCCCGUACAGAACG [G41C G67A]	0.89
GUUCCGUUGGCGUAAUGGUAACGCGUCUCCCUCCUAAGGAGCAGACUGCGGGUUCGAGUCCUGUAUGGAACG [A42C C62U C66U]	0.507
GUUCCGUUGGCGUAAUGGUAACGCGUCUCCCUCCUAAGGAGCAGACUGCGGGUUCGUGUCCCGUACGGAACG [A42C A57U]	0.688
GUUCCGUUGGCGUAAUGGUAACGCGUCUCCCUCCUAAGGAGCAGACUGCGGGUUCGCGUCCCGUACGGAACG [A42C A57C]	0.62
GUUCCGUUGGCGUAAUGGUAACGCGUCUCCCUCCUAAGGACAACACUGCGGGUUAGAGUCCCGUACGGAACG [G41C G44C C55A]	0.563
GUUCCGUUGGCGUAAUGGUAACGCGUCUCCCUCCUAAGGAGCAGACUGCGGGUUCGAGUUCCGUACGGAACG [A42C C60U]	0.749

From the RNAGym collection of RNA variant scans (doi:10.1126/science.aae0568)
